Laboratory results from ChEMBL document CHEMBL2163193, “Meroterpenoid and diphenyl ether derivatives from Penicillium sp. MA-37, a fungus isolated from marine mangrove rhizospheric soil” (J Nat Prod, 2012).
Values after ≈ are worked out from the molar mass of the structure shown.

Key:
[1] = system: Micrococcus luteus; test: Antimicrobial activity against Micrococcus luteus by broth microdilution method; format: functional
Outline: (§1)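 Broth microdilution run per a cited literature method, with chloromycetin as the positive control. The read-out is the MIC in μg/mL.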

[2] = system: Escherichia coli; test: Antimicrobial activity against Escherichia coli by broth microdilution method; format: functional; outline: as §1
[3] = Toxicity against brine shrimp; format: organism-based; details: artemia, in vivo; read-out: LD50 (the source's name)
Outline: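 Brine shrimp lethality follows a literature procedure, with DMSO as the negative control and colchicine as the positive control. Lethality is expressed as LD50 in μM.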

Row | MIC [1] [µg/mL] | MIC [2] [µg/mL] | SMILES | LC50 [3] [µM]
1 | 256 (≈ 633 µM) | 32 (≈ 79.1 µM) | COc1c(C(CC(C)C)OC)ccc(Oc2c(O)cc(C)cc2CO)c1C(=O)O (stereo unspecified) | 
2 |  |  | COc1c(/C=C/C(C)(C)OC)ccc2c1C(=O)OCc1cc(C)cc(O)c1O2 | 72.6
3 |  |  | COc1cc2c(c(OC)c1OC)-c1ccc(OC)c(=O)cc1[C@@H](NC(C)=O)CC2 [COLCHICINE] | 71.1
4 | 64 (≈ 160 µM) | 16 (≈ 40 µM) | CC(=O)OCc1cc(C)cc(O)c1Oc1ccc(CC=C(C)C)c(O)c1C(=O)O | 
5 |  |  | COC(=O)[C@]12C(=O)[C@H](C)O[C@@H]3OC(=O)[C@](C)(C[C@H]4[C@]5(CO5)C5=CC(=O)OC(C)(C)C5=CC[C@@]41C)[C@@H]32 [BERKELEYACETAL B] | 160
6 |  |  | COc1c([C@@H](O)CC(C)C)ccc2c1C(=O)OCc1cc(C)cc(O)c1O2 [PENICILLIDE] | 158
7 |  |  | C=C(C)/C=C/c1ccc2c(c1OC)C(=O)OCc1cc(C)cc(O)c1O2 | 136

Row | SMILES | MIC [1] [µg/mL] | MIC [2] [µg/mL] | LC50 [3] [µM]
8 | O=C(N[C@H](CO)[C@H](O)c1ccc([N+](=O)[O-])cc1)C(Cl)Cl [CHLORAMPHENICOL] | 4 (≈ 12.4 µM) | 4 (≈ 12.4 µM) | 
